Source: PMC4285624 (Biochemical pharmacology, 2014)

Experiments:
[1] = target: Full length, heterotrimeric human RPA (fl-RPA) (Homo sapiens, UniProt P27694); assay: EMSA of full length RPA binding to ssDNA; type: biochemical; details: read-out: In vitro IC50, RPA-DNA binding, compounds titrated 1–125 μM
Outline: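 Recombinant full-length heterotrimeric human RPA (50 nM, E. coli-expressed) was preincubated 30 min with DMSO-dissolved compound (DMSO ≤5%). Bound and free DNA were separated on 6% native gels and quantified by phosphorimager. IC50 came from nonlinear regression; three independent determinations.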

RPA DBD-A/B = RPA DBD-A/B (Homo sapiens, UniProt P27694); assay: EMSA of RPA DBD-A/B binding to DNA; type: biochemical; details: 150 nM DBD-A/B, compounds 25–100 μM
Outline: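 The RPA181–432 DBD-A/B fragment was expressed in E. coli BL21(DE3) as a SUMO-His6 fusion (0.5 mM IPTG, 3 h, 37 °C). It was Ni-NTA purified, SUMO-cleaved with ULP1, and polished by size exclusion. Protein was preincubated 30 min with compound, then mixed with 2.5 nM 5′-32P 34-base DNA for 5 min at room temperature. Products were run on 6% native gels at 4 °C and quantified by phosphorimager.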

[2] = test system: peripheral blood lymphocytes; details: cited from earlier work
[3] = cited from earlier work
lung cancer cell line = details: cited from earlier work

Sequence of Full length, heterotrimeric human RPA (fl-RPA) (P27694 whole entry): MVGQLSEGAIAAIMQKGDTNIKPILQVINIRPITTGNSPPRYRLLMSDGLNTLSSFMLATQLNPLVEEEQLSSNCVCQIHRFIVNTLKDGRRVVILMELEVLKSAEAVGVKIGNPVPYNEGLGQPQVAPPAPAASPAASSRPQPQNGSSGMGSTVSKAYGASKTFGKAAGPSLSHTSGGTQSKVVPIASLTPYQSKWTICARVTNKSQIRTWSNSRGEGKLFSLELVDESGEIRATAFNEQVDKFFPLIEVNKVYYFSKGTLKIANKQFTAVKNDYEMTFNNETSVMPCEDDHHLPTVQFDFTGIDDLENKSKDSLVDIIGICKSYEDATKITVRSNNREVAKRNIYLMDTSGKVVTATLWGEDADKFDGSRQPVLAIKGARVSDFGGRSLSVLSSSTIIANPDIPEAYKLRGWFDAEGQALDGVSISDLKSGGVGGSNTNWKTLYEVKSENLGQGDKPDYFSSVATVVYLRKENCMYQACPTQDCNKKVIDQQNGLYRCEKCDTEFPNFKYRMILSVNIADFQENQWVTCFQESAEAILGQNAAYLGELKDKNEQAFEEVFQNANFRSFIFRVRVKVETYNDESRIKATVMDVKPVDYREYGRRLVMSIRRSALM
Sequence of Full length, heterotrimeric human RPA (fl-RPA) (P15927 whole entry partner): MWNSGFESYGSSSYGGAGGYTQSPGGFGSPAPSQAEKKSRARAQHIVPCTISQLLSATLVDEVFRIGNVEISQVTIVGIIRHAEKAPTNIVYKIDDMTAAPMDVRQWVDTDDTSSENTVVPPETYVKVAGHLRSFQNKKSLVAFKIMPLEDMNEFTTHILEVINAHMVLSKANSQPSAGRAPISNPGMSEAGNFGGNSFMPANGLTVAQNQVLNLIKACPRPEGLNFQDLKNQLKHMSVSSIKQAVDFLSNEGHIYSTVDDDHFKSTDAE
Sequence of Full length, heterotrimeric human RPA (fl-RPA) (P35244 whole entry partner): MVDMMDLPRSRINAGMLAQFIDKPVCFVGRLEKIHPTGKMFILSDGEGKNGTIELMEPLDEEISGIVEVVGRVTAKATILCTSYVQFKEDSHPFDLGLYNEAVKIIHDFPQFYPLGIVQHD
Sequence of RPA DBD-A/B (P27694 181-432): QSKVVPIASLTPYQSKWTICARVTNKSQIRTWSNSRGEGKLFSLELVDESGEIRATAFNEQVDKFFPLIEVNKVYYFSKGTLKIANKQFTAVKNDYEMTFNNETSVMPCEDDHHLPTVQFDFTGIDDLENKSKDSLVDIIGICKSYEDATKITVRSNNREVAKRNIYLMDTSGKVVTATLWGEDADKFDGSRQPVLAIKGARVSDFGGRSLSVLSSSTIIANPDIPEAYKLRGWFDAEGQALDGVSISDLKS

IC50 [1]: 38 µM
inhibition of RPA DBD-A/B-DNA interaction (RPA DBD-A/B): inhibit RPA DBD-A/B-DNA interaction
Structure (SMILES): CCOc1ccc2cc(C3CC(c4ccc(Br)cc4)=NN3C(=O)CCC(=O)O)c(Cl)nc2c1 (stereo not drawn) [TDRL-505]
cytotoxic effects on peripheral blood lymphocytes [2]: minimal cytotoxic effects
cell cycle effect [3]: G1 cell cycle arrest
synergy with Pt (lung cancer cell line; lung cancer cell line, published data): synergy
synergy with etoposide (lung cancer cell line; lung cancer cells, flow cytometry based Annexin-PI staining assay): highly synergistic
